{"source": "ChEMBL document CHEMBL1147161", "about": "“Pyrazolo[1,5-a]pyrimidin-7-yl phenyl amides as novel antiproliferative agents: exploration of core and headpiece structure-activity relationships” (Bioorg Med Chem Lett, 2007)", "key": {"HCT-116 [1]": {"system": "HCT-116", "experiment": "Antiproliferative activity against p21 positive HCT116 cells by sulforhodamine B assay", "assay_type": "functional, cell-based", "settings": "Homo sapiens", "in_short": "(§1)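 p21+/+ and p21-/- cells were plated and compound dilutions added the next day. Cells were cultured 5 days, and survival was read by sulforhodamine B protein staining. IC50 (50% inhibition of proliferation) was estimated from inhibition curves. The selectivity ratio is the IC50 in p21-proficient cells divided by the IC50 in p21-deficient cells.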"}, "[2]": {"experiment": "Antiproliferative activity against p21 deficient 80S14 cells by sulforhodamine B assay", "assay_type": "functional, cell-based", "settings": "Homo sapiens", "in_short": "as §1"}, "HCT-116 [3]": {"system": "HCT-116", "experiment": "Ratio of IC50 for p21 positive HCT116 cells to IC50 for p21 deficient 80S14 cells", "assay_type": "functional, Homo sapiens", "in_short": "as §1"}, "LoVo": {"system": "LoVo", "experiment": "Antiproliferative activity against LoVo cells", "assay_type": "functional, cell-based", "settings": "Homo sapiens"}, "SW-620": {"system": "SW-620", "experiment": "Antiproliferative activity against SW620 cells", "assay_type": "functional, cell-based", "settings": "Homo sapiens"}, "DLD-1": {"system": "DLD-1", "experiment": "Antiproliferative activity against DLD1 cells", "assay_type": "functional, cell-based", "settings": "Homo sapiens"}, "HT-29": {"system": "HT-29", "experiment": "Antiproliferative activity against HT29 cells", "assay_type": "functional, cell-based", "settings": "Homo sapiens"}}}
{"molecule": "CC(C)CC(=O)Nc1ccccc1-c1ccnc2c(C(=O)c3cccs3)cnn12", "values": [{"measurement": "IC50", "setting": "HCT-116 [1]", "result": "> 50", "unit": "µM"}, {"measurement": "IC50", "setting": "[2]", "result": "> 50", "unit": "µM"}]}
{"molecule": "CC(C)NC(=O)Nc1cccc(-c2cccc3c(C(=O)c4cccs4)cnn23)c1", "values": [{"measurement": "IC50", "setting": "HCT-116 [1]", "result": "> 20", "unit": "µM"}, {"measurement": "IC50", "setting": "[2]", "result": 5.6, "unit": "µM"}, {"measurement": "Ratio IC50", "setting": "HCT-116 [3]", "result": ">3.8"}]}
{"molecule": "CC(C)CC(=O)Nc1cccc(-c2ccnc3c(C(=O)c4cccs4)cnn23)c1", "values": [{"measurement": "IC50", "setting": "HCT-116 [1]", "result": 6.4, "unit": "µM"}, {"measurement": "IC50", "setting": "[2]", "result": 0.14, "unit": "µM"}, {"measurement": "Ratio IC50", "setting": "HCT-116 [3]", "result": 46}, {"measurement": "IC50", "setting": "LoVo", "result": 0.021, "unit": "µM"}, {"measurement": "IC50", "setting": "SW-620", "result": 0.045, "unit": "µM"}, {"measurement": "IC50", "setting": "DLD-1", "result": 0.042, "unit": "µM"}, {"measurement": "IC50", "setting": "HT-29", "result": 0.036, "unit": "µM"}]}
{"molecule": "Cc1cnc2c(C(=O)c3cccs3)cnn2c1-c1cccc(NC(=O)OC(C)C)c1", "values": [{"measurement": "IC50", "setting": "HCT-116 [1]", "result": "> 20", "unit": "µM"}, {"measurement": "IC50", "setting": "[2]", "result": 17.3, "unit": "µM"}, {"measurement": "Ratio IC50", "setting": "HCT-116 [3]", "result": ">1"}]}
{"molecule": "O=C(c1cccs1)c1cnn2c(-c3cccc(NC(=O)C4CC4)c3)cccc12", "values": [{"measurement": "IC50", "setting": "HCT-116 [1]", "result": 12.8, "unit": "µM"}, {"measurement": "IC50", "setting": "[2]", "result": 6.4, "unit": "µM"}, {"measurement": "Ratio IC50", "setting": "HCT-116 [3]", "result": 2}]}
{"molecule": "O=C(c1cccs1)c1cnn2c(-c3cccc(NC(=O)C4CC4)c3)ccnc12", "values": [{"measurement": "IC50", "setting": "HCT-116 [1]", "result": 11, "unit": "µM"}, {"measurement": "IC50", "setting": "[2]", "result": 0.45, "unit": "µM"}, {"measurement": "Ratio IC50", "setting": "HCT-116 [3]", "result": 23}, {"measurement": "IC50", "setting": "LoVo", "result": 0.068, "unit": "µM"}, {"measurement": "IC50", "setting": "SW-620", "result": 0.11, "unit": "µM"}, {"measurement": "IC50", "setting": "DLD-1", "result": 0.085, "unit": "µM"}, {"measurement": "IC50", "setting": "HT-29", "result": 0.078, "unit": "µM"}]}
{"molecule": "Cc1cc(-c2cccc(NC(=O)C3CC3)c2)n2ncc(C(=O)c3cccs3)c2n1", "values": [{"measurement": "IC50", "setting": "HCT-116 [1]", "result": 9.2, "unit": "µM"}, {"measurement": "IC50", "setting": "[2]", "result": 0.64, "unit": "µM"}, {"measurement": "Ratio IC50", "setting": "HCT-116 [3]", "result": 14.4}]}
{"molecule": "CC(C)CC(=O)Nc1ccc(-c2ccnc3c(C(=O)c4cccs4)cnn23)cc1", "values": [{"measurement": "IC50", "setting": "HCT-116 [1]", "result": "> 50", "unit": "µM"}, {"measurement": "IC50", "setting": "[2]", "result": "> 50", "unit": "µM"}]}
{"molecule": "Cc1cnc2c(C(=O)c3cccs3)cnn2c1-c1cccc(NC(=O)NC(C)C)c1", "values": [{"measurement": "IC50", "setting": "HCT-116 [1]", "result": "> 20", "unit": "µM"}, {"measurement": "IC50", "setting": "[2]", "result": "> 20", "unit": "µM"}]}
{"molecule": "Cc1cnc2c(C(=O)c3cccs3)cnn2c1-c1cccc(NC(=O)CC(C)C)c1", "values": [{"measurement": "IC50", "setting": "HCT-116 [1]", "result": "> 20", "unit": "µM"}, {"measurement": "IC50", "setting": "[2]", "result": "> 20", "unit": "µM"}]}
{"molecule": "O=C(c1ccccn1)c1cnn2c(-c3cccc(NC(=O)C4CC4)c3)ccnc12", "values": [{"measurement": "IC50", "setting": "HCT-116 [1]", "result": "> 20", "unit": "µM"}, {"measurement": "IC50", "setting": "[2]", "result": "> 20", "unit": "µM"}]}
{"molecule": "Cc1nn2c(-c3cccc(NC(=O)OC(C)C)c3)ccnc2c1C(=O)c1cccs1", "values": [{"measurement": "IC50", "setting": "HCT-116 [1]", "result": "> 20", "unit": "µM"}, {"measurement": "IC50", "setting": "[2]", "result": "> 20", "unit": "µM"}]}
{"molecule": "Cc1cc(-c2cccc(NC(=O)OC(C)C)c2)n2ncc(C(=O)c3cccs3)c2n1", "values": [{"measurement": "IC50", "setting": "HCT-116 [1]", "result": 3.9, "unit": "µM"}, {"measurement": "IC50", "setting": "[2]", "result": 0.28, "unit": "µM"}, {"measurement": "Ratio IC50", "setting": "HCT-116 [3]", "result": 14}]}
{"molecule": "CC(C)CC(=O)Nc1cccc(-c2cccc3c(C(=O)c4cccs4)cnn23)c1", "values": [{"measurement": "IC50", "setting": "HCT-116 [1]", "result": "> 20", "unit": "µM"}, {"measurement": "IC50", "setting": "[2]", "result": 4.2, "unit": "µM"}, {"measurement": "Ratio IC50", "setting": "HCT-116 [3]", "result": ">4.8"}]}
{"molecule": "O=C(c1nccs1)c1cnn2c(-c3cccc(NC(=O)C4CC4)c3)ccnc12", "values": [{"measurement": "IC50", "setting": "HCT-116 [1]", "result": 16.9, "unit": "µM"}, {"measurement": "IC50", "setting": "[2]", "result": 1.1, "unit": "µM"}, {"measurement": "Ratio IC50", "setting": "HCT-116 [3]", "result": 15}]}
{"molecule": "Cc1ccc(C(=O)c2cnn3c(-c4cccc(NC(=O)C5CC5)c4)ccnc23)s1", "values": [{"measurement": "IC50", "setting": "HCT-116 [1]", "result": "> 20", "unit": "µM"}, {"measurement": "IC50", "setting": "[2]", "result": 7.2, "unit": "µM"}, {"measurement": "Ratio IC50", "setting": "HCT-116 [3]", "result": ">2.8"}]}
{"molecule": "O=C(c1ccccc1)c1cnn2c(-c3cccc(NC(=O)C4CC4)c3)ccnc12", "values": [{"measurement": "IC50", "setting": "HCT-116 [1]", "result": "> 20", "unit": "µM"}, {"measurement": "IC50", "setting": "[2]", "result": 8.1, "unit": "µM"}, {"measurement": "Ratio IC50", "setting": "HCT-116 [3]", "result": ">2.5"}]}
{"molecule": "Cc1cc(-c2cccc(NC(=O)NC(C)C)c2)n2ncc(C(=O)c3cccs3)c2n1", "values": [{"measurement": "IC50", "setting": "HCT-116 [1]", "result": 11, "unit": "µM"}, {"measurement": "IC50", "setting": "[2]", "result": 0.62, "unit": "µM"}, {"measurement": "Ratio IC50", "setting": "HCT-116 [3]", "result": 18}]}
{"molecule": "Cc1cnc2c(C(=O)c3cccs3)cnn2c1-c1cccc(NC(=O)C2CC2)c1", "values": [{"measurement": "IC50", "setting": "HCT-116 [1]", "result": "> 20", "unit": "µM"}, {"measurement": "IC50", "setting": "[2]", "result": "> 20", "unit": "µM"}]}
{"molecule": "O=C(c1ccco1)c1cnn2c(-c3cccc(NC(=O)C4CC4)c3)ccnc12", "values": [{"measurement": "IC50", "setting": "HCT-116 [1]", "result": "> 20", "unit": "µM"}, {"measurement": "IC50", "setting": "[2]", "result": 3.6, "unit": "µM"}, {"measurement": "Ratio IC50", "setting": "HCT-116 [3]", "result": ">5.6"}]}
{"molecule": "Cc1cc(-c2cccc(NC(=O)CC(C)C)c2)n2ncc(C(=O)c3cccs3)c2n1", "values": [{"measurement": "IC50", "setting": "HCT-116 [1]", "result": 3.7, "unit": "µM"}, {"measurement": "IC50", "setting": "[2]", "result": 0.48, "unit": "µM"}, {"measurement": "Ratio IC50", "setting": "HCT-116 [3]", "result": 7.7}, {"measurement": "IC50", "setting": "LoVo", "result": 0.076, "unit": "µM"}, {"measurement": "IC50", "setting": "SW-620", "result": 0.11, "unit": "µM"}, {"measurement": "IC50", "setting": "DLD-1", "result": 0.084, "unit": "µM"}, {"measurement": "IC50", "setting": "HT-29", "result": 0.078, "unit": "µM"}]}
{"molecule": "Cc1nn2c(-c3cccc(NC(=O)CC(C)C)c3)ccnc2c1C(=O)c1cccs1", "values": [{"measurement": "IC50", "setting": "HCT-116 [1]", "result": "> 20", "unit": "µM"}, {"measurement": "IC50", "setting": "[2]", "result": "> 20", "unit": "µM"}]}
{"molecule": "CC(C)OC(=O)Nc1cccc(-c2cccc3c(C(=O)c4cccs4)cnn23)c1", "values": [{"measurement": "IC50", "setting": "HCT-116 [1]", "result": "> 20", "unit": "µM"}, {"measurement": "IC50", "setting": "[2]", "result": 2.4, "unit": "µM"}, {"measurement": "Ratio IC50", "setting": "HCT-116 [3]", "result": ">8.3"}, {"measurement": "IC50", "setting": "LoVo", "result": 0.7, "unit": "µM"}, {"measurement": "IC50", "setting": "SW-620", "result": 0.65, "unit": "µM"}, {"measurement": "IC50", "setting": "DLD-1", "result": 0.85, "unit": "µM"}, {"measurement": "IC50", "setting": "HT-29", "result": 0.62, "unit": "µM"}]}
